ChEMBL document CHEMBL3046158, “Design, synthesis, and fungicidal activity of macrolactones and macrolactams with a sulfonamide side chain” (J Agric Food Chem, 2008)
≈ marks a conversion by molar mass, not a printed value.

Tested on: Rhizoctonia solani
Test: Fungicidal activity against Rhizoctonia solani assessed as inhibition of mycelium growth by mycelium growth rate test
Type: functional, organism-based
How it was run: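 Mycelial growth rate test on Rhizoctonia solani. Inhibition rates measured at 100, 50, 25, 12.5 and 6.25 µg/mL.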

In order of rising EC50:
1. COC(=O)Nc1nc2ccccc2[nH]1 [CARBENDAZIM]  1.5 µg/mL (≈ 7.85 µM)
2. O=C1CCCCCCCCCCC(NS(=O)(=O)c2ccccc2)CCCO1 (configuration not stated)  2.4 µg/mL (≈ 6.07 µM)
3. O=C1CCCCCCCCCCC(NS(=O)(=O)c2ccc(Cl)cc2)CCCO1 (configuration not stated)  3.3 µg/mL (≈ 7.67 µM)
4. Cc1ccc(S(=O)(=O)NC2CCCCCCCCCCC(=O)OCCC2)cc1 (configuration not stated)  3.7 µg/mL (≈ 9.03 µM)
5. O=C1CCCCCCCCCCC(NS(=O)(=O)c2ccc(F)cc2)CCCO1 (configuration not stated)  4.5 µg/mL (≈ 10.9 µM)
6. O=C1CCCCCCCCCCC(NS(=O)(=O)c2cccs2)CCCO1 (configuration not stated)  5.1 µg/mL (≈ 12.7 µM)
7. O=C1CCCCCCCCCCCN1CCNS(=O)(=O)c1cc(Cl)ccc1Cl  5.3 µg/mL (≈ 11.8 µM)
8. O=C1CCCCCCCCCCC(NS(=O)(=O)Cc2ccccc2)CCCN1 (configuration not stated)  8.1 µg/mL (≈ 19.8 µM)
9. Cc1ccc(S(=O)(=O)NCCN2CCCCCCCCCCCC2=O)cc1  8.8 µg/mL (≈ 22.3 µM)
10. O=C1CCCCCCCCCCCN1CCNS(=O)(=O)c1cccc([N+](=O)[O-])c1  10.7 µg/mL (≈ 25.1 µM)
11. O=C1CCCCCCCCCCCN1CCNS(=O)(=O)c1ccccc1  11.6 µg/mL (≈ 30.5 µM)
12. CS(=O)(=O)NC1CCCCCCCCCCC(=O)OCCC1 (configuration not stated)  12.2 µg/mL (≈ 36.6 µM)
13. COC(=O)c1ccccc1S(=O)(=O)NC1CCCCCCCCCCC(=O)NCCC1 (configuration not stated)  12.8 µg/mL (≈ 28.3 µM)
14. Cc1ccc(S(=O)(=O)NC2CCCCCCCCCCC(=O)NCCC2)cc1 (configuration not stated)  13.4 µg/mL (≈ 32.8 µM)
15. O=C1CCCCCCCCCCC(NS(=O)(=O)c2cccs2)CCCN1 (configuration not stated)  18.3 µg/mL (≈ 45.7 µM)
16. O=C1CCCCCCCCCCC(NS(=O)(=O)c2cccc([N+](=O)[O-])c2)CCCO1 (configuration not stated)  18.7 µg/mL (≈ 42.4 µM)
17. O=C1CCCCCCCCCCCN1CCNS(=O)(=O)c1ccc(Cl)cc1  18.7 µg/mL (≈ 45.1 µM)
18. O=C1CCCCCCCCCCC(NS(=O)(=O)c2ccc(Cl)cc2)CCCN1 (configuration not stated)  19.6 µg/mL (≈ 45.7 µM)
19. CC1CCC(NS(=O)(=O)c2cccs2)CCCCCCCCCCC(=O)O1 (configuration not stated)  20.3 µg/mL (≈ 48.8 µM)
20. COC(=O)c1ccccc1S(=O)(=O)NC1CCCCCCCCCCC(=O)OCCC1 (configuration not stated)  20.9 µg/mL (≈ 46.1 µM)
21. O=C1CCCCCCCCCCC(NS(=O)(=O)c2ccccc2[N+](=O)[O-])CCCN1 (configuration not stated)  21.5 µg/mL (≈ 48.9 µM)
22. O=C1CCCCCCCCCCC(NS(=O)(=O)c2ccccc2[N+](=O)[O-])CCCO1 (configuration not stated)  22.3 µg/mL (≈ 50.6 µM)
23. O=C1CCCCCCCCCCC(NS(=O)(=O)c2ccccc2Cl)CCCO1 (configuration not stated)  25 µg/mL (≈ 58.1 µM)
24. CC1CCC(NS(=O)(=O)c2ccc(F)cc2)CCCCCCCCCCC(=O)O1 (configuration not stated)  25.1 µg/mL (≈ 58.7 µM)
25. O=C1CCCCCCCCCCC(NS(=O)(=O)c2cccc([N+](=O)[O-])c2)CCCN1 (configuration not stated)  27.6 µg/mL (≈ 62.8 µM)
26. CC1CCC(NS(=O)(=O)Cc2ccccc2)CCCCCCCCCCC(=O)O1 (configuration not stated)  28.2 µg/mL (≈ 66.6 µM)
27. O=C1CCCCCCCCCCC(NS(=O)(=O)c2cc(Cl)ccc2Cl)CCCO1 (configuration not stated)  28.4 µg/mL (≈ 61.1 µM)
28. CC1CCC(NS(=O)(=O)c2cc(Cl)ccc2Cl)CCCCCCCCCCC(=O)O1 (configuration not stated)  30 µg/mL (≈ 62.7 µM)
29. O=C1CCCCCCCCCCC(NS(=O)(=O)c2cc(Cl)ccc2Cl)CCCN1 (configuration not stated)  30.4 µg/mL (≈ 65.6 µM)
30. O=C1CCCCCCCCCCC(NS(=O)(=O)c2ccc(F)cc2)CCCN1 (configuration not stated)  36.7 µg/mL (≈ 89 µM)
31. CC1CCC(NS(=O)(=O)c2ccccc2Cl)CCCCCCCCCCC(=O)O1 (configuration not stated)  37.9 µg/mL (≈ 85.4 µM)
32. CS(=O)(=O)NC1CCCCCCCCCCC(=O)NCCC1 (configuration not stated)  45.1 µg/mL (≈ 136 µM)
33. CC1CCC(NS(=O)(=O)c2ccccc2)CCCCCCCCCCC(=O)O1 (configuration not stated)  51.3 µg/mL (≈ 125 µM)
34. O=C1CCCCCCCCCCC(NS(=O)(=O)Cc2ccccc2)CCCO1 (configuration not stated)  52.4 µg/mL (≈ 128 µM)
35. COC(=O)c1ccccc1S(=O)(=O)NC1CCCCCCCCCCC(=O)OC(C)CC1 (configuration not stated)  53.4 µg/mL (≈ 114 µM)
36. O=C1CCCCCCCCCCC(NS(=O)(=O)c2ccccc2)CCCN1 (configuration not stated)  55.3 µg/mL (≈ 140 µM)
37. CC1CCC(NS(C)(=O)=O)CCCCCCCCCCC(=O)O1 (configuration not stated)  56.4 µg/mL (≈ 162 µM)
38. Cc1ccc(S(=O)(=O)NC2CCCCCCCCCCC(=O)OC(C)CC2)cc1 (configuration not stated)  57 µg/mL (≈ 135 µM)
39. O=C1CCCCCCCCCCC(NS(=O)(=O)c2ccccc2Cl)CCCN1 (configuration not stated)  59.5 µg/mL (≈ 139 µM)
40. CC1CCC(NS(=O)(=O)c2ccc(Cl)cc2)CCCCCCCCCCC(=O)O1 (configuration not stated)  69.6 µg/mL (≈ 157 µM)
41. CC1CCC(NS(=O)(=O)c2cccc([N+](=O)[O-])c2)CCCCCCCCCCC(=O)O1 (configuration not stated)  86 µg/mL (≈ 189 µM)
42. CC1CCC(NS(=O)(=O)c2ccccc2[N+](=O)[O-])CCCCCCCCCCC(=O)O1 (configuration not stated)  93.3 µg/mL (≈ 205 µM)
